Measurements reported in ChEMBL document CHEMBL3227938, “Quantitative structure-activity relationships for biguanides, carbamimidates, and bisbiguanides as inhibitors of Streptococcus mutans No. 6715” (J Med Chem, 1979).

What was measured:
Streptococcus mutans [1] = experiment: Antimicrobial activity against Streptococcus mutans 6715 after 24 hrs by spectrophotometry; format: functional
Outline: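 Inoculated with a 24-h S. mutans 6715 culture and incubated anaerobically at 37 °C. Growth read spectrophotometrically. Dilution series run in sets of five tubes. MIC is the lowest drug level with readings above 60% T at 24 h. Repeat determinations agreed.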

[2] = Octanol-phosphate buffer partition coefficient, log P of the compound at pH 11.5; format: physicochemical
Outline: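 Compound partitioned between 0.05 M phosphate buffer (pH 11.5) and octanol, each pre-saturated with the other. Gentle shaking for 90 min at 25 ± 5 °C. Phase ratio and sample amount set so the buffer-layer absorbance fell between 0.2 and 0.9 (1-cm cell, buffer blank). Free-base P was corrected for degree of ionization using pKa.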

Streptococcus mutans [3] = experiment: Antimicrobial activity against Streptococcus mutans 6715 after 48 hrs by spectrophotometry; format: functional
Outline: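 Trypticase soy broth with sucrose and the salt of the test agent dosed from ethanol, inoculated with a 24-h S. mutans 6715 culture. Incubated anaerobically at 37 °C. Growth measured spectrophotometrically at 48 h. Each dilution tested in sets of five tubes.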

[4] = Dissociation constant, pKa of the compound in 3:1 water:ethanol at 1 x 10 '-3 M; format: physicochemical
Outline: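 pKa measured in duplicate by potentiometric titration in 3:1 water–ethanol at 10⁻³. pH recorded after each titrant addition, and pKa calculated by the Albert–Serjeant method.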

| SMILES | log(1/MIC) (Streptococcus mutans [1]) | logD [2] | log(1/MIC) (Streptococcus mutans [3]) | pKa at 1000 µM [4] |
| --- | --- | --- | --- | --- |
| CCCCCC/N=C(N)/N=C(\N)Nc1ccc(Cl)cc1 | 5 | 3.13 | 5 | – |
| CNC(=N)NC(=N)Nc1ccc(Cl)cc1 | 3 | 1.58 | 3 | 10.6 |
| CCNC(=N)NC(=N)Nc1ccc(Cl)cc1 | 3.04 | 2.14 | 3 | 10.8 |
| CCCNC(=N)NC(=N)Nc1ccc(Cl)cc1 | 3.04 | 2.63 | 3 | 10.8 |
| CCCCNC(=N)NC(=N)Nc1ccc(Cl)cc1 | 4 | 3.13 | 4 | 10.8 |
| CCCCC(CC)CNC(=N)NC(=N)Nc1ccc(Cl)cc1 (stereo not drawn) | 5.4 | 4.93 | 5.4 | – |
| CCCCCCCCNC(=N)NC(=N)Nc1ccc(Cl)cc1 | 5.22 | 5.13 | 5.22 | – |
| CCCCCCCCCCNC(=N)NC(=N)Nc1ccc(Cl)cc1 | 5.1 | 6.13 | 5 | – |
| CCCCCCCCCCCCNC(=N)NC(=N)Nc1ccc(Cl)cc1 | 5 | 7.13 | 4.7 | – |
| CCCCCCCCNC(=N)NC(=N)Nc1ccc(C)cc1 | 5.4 | 4.93 | 5.3 | – |
| CCCCC(CC)CNC(=N)NC(=N)Nc1ccc(C)cc1 (stereo not drawn) | 5.22 | 4.73 | 5.22 | – |
| CCCCCCCCNC(=N)NC(=N)Nc1ccccc1 | 5.22 | 4.43 | 5.04 | – |
| CCCCCCCCCCNC(=N)NC(=N)Nc1ccccc1 | 5.3 | 5.43 | 5.15 | – |
| CCCCCCNC(=N)NC(=N)Nc1cccc(C(F)(F)F)c1 | 5 | 4.31 | 4.96 | – |
| CCCCCCCCNC(=N)NC(=N)Nc1cccc(C(F)(F)F)c1 | 5.3 | 5.31 | 5.3 | – |
| CCCCCCCCNC(=N)NC(=N)Nc1ccc(OC)cc1 | 5.22 | 4.41 | 5 | – |
| CCOC(=N)NC(=N)Nc1ccc(Cl)cc1 | 3.7 | 2.32 | 3.7 | 9.36 |
| CC(C)OC(=N)NC(=N)Nc1ccc(Cl)cc1 | 3.3 | 2.64 | 3.3 | 9.35 |
| CCCCOC(=N)NC(=N)Nc1ccc(Cl)cc1 | 4.15 | 3.32 | 4 | – |

| SMILES | log(1/MIC) (Streptococcus mutans [1]) | logD [2] | log(1/MIC) (Streptococcus mutans [3]) | pKa at 1000 µM [4] |
| --- | --- | --- | --- | --- |
| CCCCCCOC(=N)NC(=N)Nc1ccc(Cl)cc1 | 5.1 | 4.32 | 5 | – |
| CCCCCCCCOC(=N)NC(=N)Nc1ccc(Cl)cc1 | 5.52 | 5.32 | 5.3 | – |
| CCCCCCCCCCOC(=N)NC(=N)Nc1ccc(Cl)cc1 | 5.05 | 6.32 | 5.05 | – |
| N=C(NCCCCCCNC(=N)NC(=N)Nc1cccc(C(F)(F)F)c1)NC(=N)Nc1cccc(C(F)(F)F)c1 | 5.52 | 5.12 | 5.22 | – |
| N=C(NCCCCCCNC(=N)NC(=N)NC1CCCCC1)NC(=N)NC1CCCCC1 | 5.4 | 4.46 | 5.4 | – |
| N=C(NCCCCCCNC(=N)NC(=N)NC12CC3CC(CC(C3)C1)C2)NC(=N)NC12CC3CC(CC(C3)C1)C2 | 5 | 6.04 | 5 | – |
| CSc1ccc(NC(=N)NC(=N)NCCCCCCNC(=N)NC(=N)Nc2ccc(SC)cc2)cc1 | 5.4 | 4.58 | 5.4 | – |
| CCSc1ccc(NC(=N)NC(=N)NCCCCCCNC(=N)NC(=N)Nc2ccc(SCC)cc2)cc1 | 5.7 | 5.58 | 5.7 | – |
| CCCCSc1ccc(NC(=N)NC(=N)NCCCCCCNC(=N)NC(=N)Nc2ccc(SCCCC)cc2)cc1 | 5.7 | 7.58 | 5.52 | – |
| CCCCCSc1ccc(NC(=N)NC(=N)NCCCCCCNC(=N)NC(=N)Nc2ccc(SCCCCC)cc2)cc1 | 5.52 | 8.58 | 5.3 | – |
| CCCS(=O)(=O)c1ccc(NC(=N)NC(=N)NCCCCCCNC(=N)NC(=N)Nc2ccc(S(=O)(=O)CCC)cc2)cc1 | 3.7 | 2.1 | 3.7 | – |
| CCCCS(=O)(=O)c1ccc(NC(=N)NC(=N)NCCCCCCNC(=N)NC(=N)Nc2ccc(S(=O)(=O)CCCC)cc2)cc1 | 4.7 | 3.1 | 4.52 | – |
| CCCCCS(=O)(=O)c1ccc(NC(=N)NC(=N)NCCCCCCNC(=N)NC(=N)Nc2ccc(S(=O)(=O)CCCCC)cc2)cc1 | 5.52 | 4.1 | 5.4 | – |
| CCCCCCS(=O)(=O)c1ccc(NC(=N)NC(=N)NCCCCCCNC(=N)NC(=N)Nc2ccc(S(=O)(=O)CCCCCC)cc2)cc1 | 5.4 | 5.1 | 5.4 | – |
| CCCSc1ccc(NC(=N)NC(=N)NCCCCCCNC(=N)NC(=N)Nc2ccc(SCCC)cc2)cc1 | 5.3 | 6.58 | 5.22 | – |
| CCCCC(CC)CNC(=N)NC(=N)NCCCCCCNC(=N)NC(=N)NCC(CC)CCCC (stereo not drawn) [ALEXIDINE] | 5.15 | 7.04 | 5.1 | – |
| N=C(NCCCCCCNC(=N)NC(=N)Nc1ccc(Cl)cc1)NC(=N)Nc1ccc(Cl)cc1 [CHLORHEXIDINE] | 5.3 | 4.78 | 5.22 | 10.8 |
| CC(C)NC(=N)NC(=N)Nc1ccc(Cl)cc1 [PROGUANIL] | 3.04 | 2.43 | 3 | – |
